One series deals with PC-3. Nature of the series: Antiproliferative activity against human PC3 cells after 72 hrs by trypan blue exclusion assay. Particulars: PC-3, 72 h. In kind it is functional, cell-based. Summed up: (§1)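 Cells were kept in DMEM with 10% fetal serum and exposed to four concentrations of compound for 72 h at 37 °C in humidified 5% CO₂. They were then stained with 0.25% trypan blue for 20 min, and viable cells were counted by light microscopy. IC₅₀ was derived from separate experiments run in triplicate.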

The next series concerns A549. Nature of the series: Antiproliferative activity against human A549 cells after 72 hrs by trypan blue exclusion assay. Particulars: A549, 72 h. In kind it is functional, cell-based. Summed up:
as §1

The next series concerns MCF7. Nature of the series: Antiproliferative activity against human MCF7 cells after 72 hrs by trypan blue exclusion assay. The class given is functional, cell-based. Particulars: MCF7, 72 h. Summed up: as §1
Series [1] deals with Raji. Nature of the series: Inhibition of 12-O-tetradecanoylphorbol-13-acetate-induced EBV-early antigen activation in human Raji cells assessed as EA induction at 1000 molar ratio after 48 hrs by immunofluorescence technique relative to 12-O-tetradecanoylphorbol-13-acetate. In kind it is cell-based. Particulars: human gammaherpesvirus 4. In outline:
(§2)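 Raji cells were incubated for 48 h at 37 °C in medium with n-butyric acid (4 mM), TPA (32 pmol) and graded amounts of test compound. Smears were stained for EBV-EA by indirect immunofluorescence, and positive cells were counted among at least 500 cells. Assays were run in triplicate. Activity was expressed relative to the n-butyric acid plus TPA control, set as 100%.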

For series [2], the system named is Raji. Nature of the series: Inhibition of 12-O-tetradecanoylphorbol-13-acetate-induced EBV-early antigen activation in human Raji cells assessed as EA induction at 500 molar ratio after 48 hrs by immunofluorescence technique relative to 12-O-tetradecanoylphorbol-13-acetate. The class given is cell-based. On the set-up: scale not given: the % may be the effect or the level left. Particulars: human gammaherpesvirus 4. In outline:
as §2

For series [3], the system named is Raji. Nature of the series: Inhibition of 12-O-tetradecanoylphorbol-13-acetate-induced EBV-early antigen activation in human Raji cells assessed as EA induction at 100 molar ratio after 48 hrs by immunofluorescence technique relative to 12-O-tetradecanoylphorbol-13-acetate. The class given is cell-based. Also noted: scale not given: the % may be the effect or the level left. Particulars: human gammaherpesvirus 4. In outline:
as §2

Series [4] relates to Raji. Nature of the series: Inhibition of 12-O-tetradecanoylphorbol-13-acetate-induced EBV-early antigen activation in human Raji cells assessed as EA induction at 10 molar ratio after 48 hrs by immunofluorescence technique relative to 12-O-tetradecanoylphorbol-13-acetate. On the set-up: scale not given: the % may be the effect or the level left. Particulars: human gammaherpesvirus 4. The class given is cell-based. In outline:
as §2

Series [5] can be described thus: Inhibition of 12-O-tetradecanoylphorbol-13-acetate-induced EBV-early antigen activation in human Raji cells after 48 hrs by immunofluorescence technique. In kind it is cell-based, human gammaherpesvirus 4. In outline: as §2
Series [6] is described as follows: Cytotoxicity against human Raji cells assessed as cell viability at 1000 molar ratio after 48 hrs by trypan blue staining. The class given is cell-based. Particulars: read-out: Activity. In outline: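 Raji cells were exposed for 48 h at 37 °C to n-butyric acid (4 mM), TPA (32 pmol) and test compound, as in the EBV-EA induction setup. Viability of the treated cells was then measured by trypan blue staining.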

Series [7] is described as follows: Cytotoxicity against human Raji cells assessed as cell viability at 500 molar ratio after 48 hrs by trypan blue staining. The class given is cell-based. Particulars: read-out: Activity. In outline: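 Raji cells incubated 48 h at 37 °C in medium containing n-butyric acid (4 mM), TPA (32 pmol) and various amounts of test compound, as part of the EBV-EA activation inhibition assay. Viability of the treated cells was then assayed by trypan blue staining.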

A further series deals with Bacillus subtilis. Nature of the series: Antimicrobial activity against Bacillus subtilis NBRC3134 after 24 hrs by broth dilution method. Particulars: NBRC3134, 24 h. In kind it is functional. Summed up:
(§3)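 Modified NCCLS broth dilution. A 50 µL aliquot of bacterial cells (10⁶/mL in 0.85% NaCl) was added to 1 mL Mueller-Hinton broth containing compound over a 0.1–100 range.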
(In broth dilution the organism is exposed to a series of concentrations in liquid medium.)

Another series concerns Staphylococcus aureus. Nature of the series: Antimicrobial activity against Staphylococcus aureus NBRC13276 after 24 hrs by broth dilution method. In kind it is functional. Particulars: NBRC13276, 24 h. In outline:
as §3

In a further series the test system is Bacillus mycoides. Nature of the series: Antimicrobial activity against Bacillus mycoides ATCC 11778 after 24 hrs by broth dilution method. Particulars: ATCC 11778, 24 h. In kind it is functional. In outline: as §3
The next series deals with Escherichia coli. Nature of the series: Antimicrobial activity against Escherichia coli ATCC 11775 after 24 hrs by broth dilution method. In kind it is functional. Particulars: ATCC 11775, 24 h. Summed up:
as §3

For a further series, the system named is Pseudomonas aeruginosa. Nature of the series: Antimicrobial activity against Pseudomonas aeruginosa NBRC13275 after 24 hrs by broth dilution method. Particulars: NBRC13275, 24 h. In kind it is functional. In outline:
as §3

The test system of a further series is Salmonella enteritidis. Nature of the series: Antimicrobial activity against Salmonella enteritidis OPS10 after 24 hrs by broth dilution method. In kind it is functional, Salmonella enterica subsp. enterica serovar Enteritidis. Particulars: Salmonella enterica, OPS10, 24 h. In outline:
as §3

The subject of the next series is Candida albicans. Nature of the series: Antimicrobial activity against Candida albicans NBRC1060 after 24 hrs by broth dilution method. The class given is functional. Particulars: NBRC1060, 24 h.
Series [8] has as its system Saccharomyces cerevisiae. Nature of the series: Antimicrobial activity against Saccharomyces cerevisiae NBRC10114 after 24 hrs by broth dilution method. In kind it is functional. Particulars: NBRC10114, 24 h.
The next series has as its system Penicillium expansum. Nature of the series: Antimicrobial activity against Penicillium expansum NBRC8800 after 24 hrs by broth dilution method. The class given is functional. Particulars: NBRC8800, 24 h.
Another series has as its system Naganishia albida. Nature of the series: Antimicrobial activity against Cryptococcus albidus NBRC0378 after 3-5 days by broth dilution method. Particulars: NBRC0378, 3-5 days.
A further series has as its system Aspergillus fumigatus. Nature of the series: Antimicrobial activity against Aspergillus fumigatus NBRC4400 after 3-5 days by broth dilution method. Particulars: NBRC4400, 3-5 days.
For another series, the system named is Paecilomyces variotii. Nature of the series: Antimicrobial activity against Paecilomyces variotii NBRC4855 after 3-5 days by broth dilution method. Particulars: NBRC4855, 3-5 days.
Series [9] in a line: Antiproliferative activity against human Hs888Lu cells after 72 hrs by trypan blue exclusion assay. In kind it is cell-based. Summed up: as §1
Series [10] can be described thus: Antiproliferative activity against human SVCT-M12 cells after 72 hrs by trypan blue exclusion assay. The class given is cell-based. Particulars: SVCT-M12, 72 h. Summed up:
as §1

Series [11] concerns Saccharomyces cerevisiae. Nature of the series: Antimicrobial activity against Saccharomyces cerevisiae NBRC10114 after 3-5 days by broth dilution method. Particulars: NBRC10114, 3-5 days.
A short description of series [12]: Antiproliferative activity against human skin fibroblast after 72 hrs by trypan blue exclusion assay. The class given is cell-based. In outline:
as §1

The next series deals with Hepatocyte. Nature of the series: Antiproliferative activity against human hepatocytes after 72 hrs by trypan blue exclusion assay. The class given is cell-based. In outline: as §1
The nature of series [13]: Antiproliferative activity against human MPC5 cells after 72 hrs by trypan blue exclusion assay. The class given is cell-based. Particulars: MPC-5, 72 h. In outline:
as §1

A short description of series [14]: Anticancer activity against DMBA/TPA-induced skin cancer in mouse assessed as incidence of papilloma at 85 nmol administered before TPA challenge measured after 10 weeks. In kind it is functional. Summed up: (§4)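 Mouse two-stage skin model: DMBA 390 nmol in 0.1 mL acetone applied topically by pipet. One week later, the same skin site was painted with test compound (85 nmol in acetone) or acetone alone, 60 min before TPA (1.7 nmol). Tumor response was scored as the average number of papillomas per mouse and the percentage of mice bearing papillomas.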

Series [15] is described as follows: Anticancer activity against DMBA/TPA-induced skin cancer in mouse assessed as incidence of papilloma at 85 nmol administered before TPA challenge measured after 15 weeks. The class given is functional. Summed up:
as §4

The nature of series [16]: Anticancer activity against DMBA/TPA-induced skin cancer in mouse assessed as incidence of papilloma at 85 nmol administered before TPA challenge measured after 20 weeks. In kind it is functional. In outline:
as §4

Series [17] in a line: Anticancer activity against DMBA/TPA-induced skin cancer in mouse assessed as number of papillomas per mouse at 85 nmol administered before TPA challenge measured after 20 weeks. In kind it is functional. In outline:
as §4

≈ marks a conversion by molar mass, not a printed value. Bounds are passed on as bounds.

We go through five molecules from ChEMBL document CHEMBL1152539, “Synthesis and evaluation of bioactive naphthoquinones from the Brazilian medicinal plant, Tabebuia avellanedae” (Bioorg Med Chem, 2009).

As to `CC(C)=CCC1=C(O)C(=O)c2ccccc2C1=O` [LAPACHOL], the IC50 in the series on PC-3 came to 1970 nM; in the series on A549 it was 4780 nM; in the series with MCF7, 10200 nM; in series [5], 311 mol ratio/32 pmol TPA. In the series with Raji [1], the EA induction relative to TPA control was determined as 8.9%. Moreover, the Activity in the series on Raji [2] came out at 32.8%; with Raji [3] it was 65.2%; in the series with Raji [4], 86.6%. Besides, in [6], the viability at 48 h, 1000 molar ratio was found to be 50%. For the same molecule, in series [7], the viability at 48 h, 500 molar ratio was found to be 60%.
What is called MIC is the lowest concentration found to suppress growth. `C[C@@H](O)c1cc2c(o1)C(=O)c1c(O)cccc1C2=O`: in the series with Raji [1], the EA induction relative to TPA control was found to be 4.2%. Further, the Activity with Raji [2] stood at 20.4%; with Raji [3], 52.5%; in the series on Raji [4] it was 76.3%. The IC50 in [5] was found to be 201 mol ratio/32 pmol TPA. Moreover, in series [6], the viability at 48 h, 1000 molar ratio was 60%. Also, the minimal inhibitory concentration (MIC) is 1.56 µg/mL (≈ 6.04 µM) in the series on Bacillus subtilis; 6.25 µg/mL (≈ 24.2 µM) against Staphylococcus aureus; 1.56 µg/mL (≈ 6.04 µM) in the series with Bacillus mycoides; over 100 µg/mL in the series on Escherichia coli; over 100 µg/mL against Pseudomonas aeruginosa; over 100 µg/mL against Salmonella enteritidis. Besides, the minimum inhibitory concentration (MIC) in the series with Candida albicans was 25 µg/mL (≈ 96.8 µM); in the series on Saccharomyces cerevisiae [8] it was 3.13 µg/mL (≈ 12.1 µM); in the series with Penicillium expansum, 50 µg/mL (≈ 194 µM); in the series with Naganishia albida, 1.56 µg/mL (≈ 6.04 µM); with Aspergillus fumigatus, 25 µg/mL (≈ 96.8 µM); in the series on Paecilomyces variotii it was 50 µg/mL (≈ 194 µM).
As a reminder, the EC50 is the concentration giving half of the maximal effect. As to `CC(=O)c1cc2c(o1)C(=O)c1cccc(O)c1C2=O`, the IC50 worked out at 840 nM in the series with PC-3, 2000 nM in the series on A549, 780 nM in the series with MCF7 and 37.2 mol ratio/32 pmol TPA in series [5]. Further, the concentration for a half-maximal effect (EC50) in series [9] and in series [10] was 7700 nM in each case. The EA induction relative to TPA control with Raji [1] is 0%. Also, the Activity in the series on Raji [2] came out at 7.1%; in the series on Raji [3], 23.7%; with Raji [4], 56%. Besides, in [6], the viability at 48 h, 1000 molar ratio came to 60%. For the same molecule, the MIC is 1.56 µg/mL (≈ 6.09 µM) in the series on Bacillus subtilis; 1.56 µg/mL (≈ 6.09 µM) against Staphylococcus aureus; 0.78 µg/mL (≈ 3.04 µM) against Bacillus mycoides; over 100 µg/mL with Escherichia coli; over 100 µg/mL against Pseudomonas aeruginosa; over 100 µg/mL in the series with Salmonella enteritidis. In addition, the MIC against Candida albicans is over 100 µg/mL; against Penicillium expansum, 50 µg/mL (≈ 195 µM); against Naganishia albida it was 1.56 µg/mL (≈ 6.09 µM); in the series with Aspergillus fumigatus, 100 µg/mL (≈ 390 µM); against Paecilomyces variotii it was 100 µg/mL (≈ 390 µM); with Saccharomyces cerevisiae [11] it was 1.56 µg/mL (≈ 6.09 µM).
For the molecule `CO[C@@]12[C@H](COC(N)=O)C3=C(C(=O)C(C)=C(N)C3=O)N1C[C@@H]1N[C@@H]12` [MITOMYCIN], the EC50 in series [12] came out at 930 nM; in the series with Hepatocyte, 1460 nM; in [13], 2100 nM; in [9], 560 nM; in [10] it was 960 nM.
Regarding `CC(O)c1cc2c(o1)C(=O)c1cccc(O)c1C2=O` (racemic), the EC50 was found to be 45400 nM in series [12] and 89300 nM in the series with Hepatocyte. For the same molecule, the EA induction relative to TPA control with Raji [1] was 0%. In addition, the Activity in the series on Raji [2] is 6.2%; in the series on Raji [3], 20.7%; in the series with Raji [4] it was 52.9%; in [14], 7%; in series [15], 47%; in series [16], 67%. Moreover, in series [17], the Activity turned out to be 3.9. In series [5], the IC50 was found to be 34.9 mol ratio/32 pmol TPA. The viability at 48 h, 1000 molar ratio in series [6] was found to be 60%. Further, in series [7], the viability at 48 h, 500 molar ratio is 70%.
